One assay relates to NCI-H1299. The experiment in a line: Antiproliferative activity against human H1299 cells incubated for 48 hrs by CCK-8 assay. The note with it: NCI-H1299, 48 h. Format: functional, cell-based. In outline: (§1)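 Cells from ATCC, passaged six times, grown in DMEM with 10% FBS and penicillin/streptomycin at 37 °C under 5% CO2. Seeded at 2500 cells/well, cultured overnight, treated 48 h, viability read by CCK-8. Run in triplicate; values are the mean of three experiments.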

The target in assay [1] is T1, NEDD8-activating enzyme E1 regulatory subunit (Homo sapiens) (UniProt Q13564).
T1 sequence (whole entry): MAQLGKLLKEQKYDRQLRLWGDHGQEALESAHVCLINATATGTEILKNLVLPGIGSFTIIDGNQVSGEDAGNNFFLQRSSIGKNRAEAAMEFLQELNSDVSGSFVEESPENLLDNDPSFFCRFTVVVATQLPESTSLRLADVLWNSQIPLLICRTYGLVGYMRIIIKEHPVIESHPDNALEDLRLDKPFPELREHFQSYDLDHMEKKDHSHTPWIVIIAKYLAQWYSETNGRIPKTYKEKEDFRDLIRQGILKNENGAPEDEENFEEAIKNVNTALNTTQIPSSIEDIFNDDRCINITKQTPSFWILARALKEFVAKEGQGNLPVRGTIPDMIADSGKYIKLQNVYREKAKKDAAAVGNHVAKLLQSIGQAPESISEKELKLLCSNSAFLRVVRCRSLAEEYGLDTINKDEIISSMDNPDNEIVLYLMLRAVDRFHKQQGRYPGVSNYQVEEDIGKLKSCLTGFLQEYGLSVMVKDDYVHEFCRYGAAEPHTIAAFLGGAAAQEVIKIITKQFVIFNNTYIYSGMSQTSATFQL
Briefly: Inhibition of NAE (unknown origin)-mediated neddylation assessed as suppression of cullin1-Nedd8 adduct formation at 25 uM preincubated for 10 mins followed by ATP addition and measured after 30 mins by immunoblot analysis relative to control. The note with it: time 40.0 min. (Immunoblotting shows a protein as a band on a membrane.)

The subject of assay [2] is A549. Briefly: Induction of Wee1 accumulation in human A549 cells at 50 uM incubated for 6 to 12 hrs by Western blot analysis. It counts as functional, cell-based. As to conditions: time 6-12 hrs. In outline: (§2)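 A549 cells were treated 6 or 12 h with graded concentrations (4.5–75 μM) against a 0.1% DMSO control. Cells were washed in cold PBS, lysed in RIPA on ice and cleared by centrifugation, and protein was normalized. Cullin-Nedd8 was resolved on non-reducing SDS-PAGE and Wee1/p27 under reducing conditions, then detected by Western blot.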

Assay [3] relates to A549. Briefly: Induction of p27 accumulation in human A549 cells at 50 uM incubated for 6 to 12 hrs by Western blot analysis. It counts as functional, cell-based. The note with it: time 6-12 hrs. In outline: as §2
For assay [4], the system named is A549. Briefly: Antiproliferative activity against human A549 cells incubated for 48 hrs by CCK-8 assay. Format: functional, cell-based. As to conditions: A549, 48 h. The procedure, abridged:
as §1
(In general: Tetrazolium dyes change colour on reduction, which living cells bring about.)

In assay [5] the test system is A549. The experiment in a line: Antitumor activity against human A549 cells xenografted in nude mouse assessed as decrease in tumor weight at 30 mg/kg, ip qd for 5 days on and 2 days off dosing and measured after 24 days post-treatment. Format: functional, organism-based. As to conditions: time 24.0 day. The procedure, abridged:
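Female nude mice were inoculated subcutaneously with 2×10^6 A549 cells in 0.1 mL PBS. At tumor volume 70–100 mm³, mice were randomized into 5 groups of 6. Dosing was ip or oral gavage, once daily on a 5-days-on/2-days-off schedule, with 10% 2-hydroxypropyl-β-cyclodextrin/water as vehicle control. Body weight and tumor volume were measured every two days; tumors were weighed at sacrifice. Significance by two-tailed Student's t-test.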
On the technique in general: In xenograft studies the graft and the host belong to different species.

A further assay has as its system BEAS-2B. The experiment in a line: Cytotoxicity against human BEAS-2B cells incubated for 48 hrs by CCK-8 assay. Format: cell-based. In outline: as §1
The subject of assay [6] is A549. The experiment in a line: Induction of apoptosis in human A549 cells assessed as early apoptotic cells at 40 uM after 48 hrs by Annexin V-FITC/PI double staining based flow cytometric analysis (reference value: 2.04%). It counts as functional.
The subject of assay [7] is A549. The experiment in a line: Induction of apoptosis in human A549 cells assessed as live cells at 20 uM after 48 hrs by Annexin V-FITC/PI double staining based flow cytometric analysis (reference value: 91.8%). It counts as functional.
The subject of assay [8] is A549. The experiment in a line: Induction of apoptosis in human A549 cells assessed as increase in ratio of early and late apoptotic cells at 10 to 40 uM after 48 hrs by Annexin V-FITC/PI double staining based flow cytometric analysis (reference value: 2.6%). As to conditions: dose 10-40 µM. It counts as functional.
Assay [9] concerns A549. Briefly: Induction of apoptosis in human A549 cells assessed as necrotic cells at 20 uM after 48 hrs by Annexin V-FITC/PI double staining based flow cytometric analysis (reference value: 1.57%). Format: functional.
Assay [10] concerns A549. Briefly: Induction of apoptosis in human A549 cells assessed as live cells at 40 uM after 48 hrs by Annexin V-FITC/PI double staining based flow cytometric analysis (reference value: 91.8%). It counts as functional.
Assay [11] relates to A549. The experiment in a line: Induction of cellular senescence in human A549 cells at 10 uM by SA-beta-gal-staining based assay. Format: functional, cell-based.
The subject of assay [12] is A549. Briefly: Induction of apoptosis in human A549 cells assessed as late apoptotic cells at 40 uM after 48 hrs by Annexin V-FITC/PI double staining based flow cytometric analysis (reference value: 4.62%). It counts as functional.

Activity calls are given as the source filed them. The calls are words filed in the database; no cut-off is given here.

Regarding `CCOc1nc2cccc(C(=O)NCCc3ccc(Cl)cc3Cl)c2n1Cc1ccc(-c2ccccc2-c2nnn[nH]2)cc1`, the IC50 (usually the concentration that gives 50% inhibition) in the assay with NCI-H1299 worked out at 21.8 µM; in the assay with A549 [4], 20.4 µM; in the assay on BEAS-2B it was 79.4 µM. For the same compound, the inhibition (in general, the share of the control response that was lost under treatment) in assay [1] worked out at 86.4%. For the same compound, the outcome with A549 [2], with A549 [3], in the assay on A549 [5] and in the assay on A549 [11] was Active. Further, the Activity in the assay on A549 [6] was 32.1%; in the assay with A549 [7], 72.6%; with A549 [8], 35.81%; in the assay on A549 [9] it was 1.91%; with A549 [10], 63.2%; in the assay on A549 [12] it was 3.71%.
